Assay outcomes from PubChem BioAssay.
Rows were chosen to be rich in hits. Some 6.3% of all compounds tested hit in one or more screens of this group.
tolC growth inh = growth inhibitors of E. coli BW25113 tolC mutant; growth inhibition, % at 10 µM (by protocol); OD615; 65,000 compounds, 2.2% hits;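 active = growth inhibition at or above a cutoff equal to the mean over every tested compound plus 3 SD, cut at about 60% in these data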;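 note: growth measured after 20 h incubation at 37 °C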
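test system = E. coli BW25113 ΔtolC::kan bacteria | medium = LB with kanamycin 50 µg/mL | signal = OD at 615 nm | schedule = 37 °C, 20 h exposure | evaluation = % inhibition of E. coli growth | compound dosing = one dose of 10 µM final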
PostGolgi ctrl = inhibits growth of the yeast control strain; efflux-deficient yeast background strain, growth absorbance A615, 16 h; inhibition, % at 10 µM; 98,000 compounds, 5% hits
PostGolgi yeast = growth inhibition of a yeast mutant, post-Golgi transport screen; 98,000 compounds, 0.9% hits; post-Golgi transport phenotypic cell assay; AID 739; inhibition, % at 10 µM;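 note: yeast cells grown in 1536-well plates; yeast grown about 18 h at 30C before absorbance read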
Ecoli WT expand = blocks growth of wild type E. coli BW25113; growth inhibition, % at 100 µM; OD600 absorbance; 98,000 compounds, 0.15% hits;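 active = growth inhibition above about 50% at one test dose, limit read from the data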;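 note: growth measured after 20 h incubation at 37 °C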
Active calls of the source: *; . = not tested or not shown. Cut-off read from the data, not from the text of the source, unless noted: active = inhibition above about 30%; inactive = the rest.

SMILES	tolC growth inh	PostGolgi ctrl	PostGolgi yeast	Ecoli WT expand
CCC(C)(C)NC(=O)CN(C(=O)CCC(=O)Nc1ccccn1)c1ccc(F)c(Cl)c1	.	1	41*	2
O=C1c2ccccc2C(Nc2cccc(C(F)(F)F)c2)N1Cc1ccco1 (stereo unspecified)	93*	32*	-1	-5
C=CCn1c2ccccc2c2nnc(SC(CC)C(=O)Nc3sc4c(c3C#N)CCCC4)nc21 (stereo unspecified)	.	3	-12	-12
COc1cccc(NC(=O)[C@@H]2CCCN2C(=O)C2CCN(S(=O)(=O)c3ccc(C)cc3)CC2)c1	0	-3	2	0
CCc1ccc(NC(=O)CCNS(=O)(=O)c2cccc3nsnc23)cc1	.	-5	6	21
COC(=O)c1ccccc1NC(=O)c1cnn2c(C(F)F)cc(C3CC3)nc12	13	43*	17	-5
CC(CN1CCCC(C(N)=O)C1)c1ccccc1 (stereo unspecified)	-10	0	-5	1
Cc1ccccc1Cn1cnc2c([N+](=O)[O-])c(C)c(C)cc21	.	40*	14	2
COc1ccc(-c2nnc(SCC(=O)NCc3cccs3)n2CC(C)C)cc1	.	1	-1	-4
COc1ccc(-c2onc(C)c2-c2ccc(C(=O)OC(C)C)o2)c(O)c1	100*	37*	0	-3
CC(C)Oc1ccc(CNC(=S)N/N=C/c2ccc([N+](=O)[O-])cc2)cc1	.	22	25	-5
COC(=O)c1cn(NC(=O)c2ccc(OC)c(OC)c2)c(=O)c2ccccc12	.	0	18	-4
COc1ccc(OC2C(=O)N(Cc3ccc4c(c3)OCO4)C2c2cccs2)cc1 (stereo unspecified)	.	24	-1	-16
N#CC1=C(N)OC2=C(C(=O)CCC2)C1c1ccc(OC(=O)N2CCOCC2)cc1 (stereo unspecified)	-14	38*	-9	3
COc1ccc(-c2n[nH]c(C)c2-c2cnn(-c3ccccc3)c2)c(O)c1C	.	50*	-12	-12
CCc1nc(N2CCCCC2)c2oc3ccccc3c2n1	100*	21	-1	-6
O=C(NCc1ccco1)c1ccc(Cn2c(=O)c3ccccc3n(Cc3cccc(Cl)c3)c2=O)cc1	.	15	19	-12
Fc1ccc(N2CCN(C(c3cccs3)c3nnnn3C3CCCC3)CC2)cc1 (stereo unspecified)	3	36*	11	-20
CCN(CC)CC(=O)n1c2c(c3ccccc31)CCCC2	-2	1	-6	11
CCOC(=O)CCc1c(C)c2ccc(O)cc2oc1=O	2	7	-2	-3
COc1ccccc1OCC(=O)N(Cc1nc(-c2ccccc2)no1)C1CCCCC1	62*	26	-9	-16
CCC(=O)Nc1nonc1-c1nc2ccccc2n1CCC(C)C	50	36*	3	-6
CN(C)C(=O)c1ccccc1Sc1cc(Cl)ccc1Cl	.	35*	5	6
Cn1c2ccccc2c2cc(C(=O)NNS(=O)(=O)c3ccc(F)cc3)sc21	.	55*	15	-3
O=C(Nc1nnc(-c2ccc3c(c2)OCCO3)o1)c1ccc(Cc2ccccc2)cc1	100*	11	-4	-1
SMILES	tolC growth inh	PostGolgi ctrl	PostGolgi yeast	Ecoli WT expand
Cc1nc2nc(C)c(CCC(=O)O)c(C)n2n1	.	2	15	1
Cc1ccc(-n2nnnc2SCc2nnc(-c3ccccc3Br)o2)c(C)c1	35	47*	-1	-8
Clc1ccc(CSc2nnc(-c3sccc3-n3cccc3)o2)cc1	.	18	-8	-25
Cc1ccc(C2NC(=O)Cc3ccccc32)cc1 (stereo unspecified)	.	-3	0	-3
C=CCn1c(SCC(=O)OC)nc2sc3c(c2c1=O)CCN(C)C3	-2	-7	-5	5
CC(=O)c1ccccc1NC(=O)CSc1nnc2ccccn12	.	8	18	5
CCOc1cc(C#N)c(NC(=O)c2cccnc2Cl)cc1OCC	.	6	-3	4
CCOC(=O)N1CCC(N2Cc3cccc(C(=O)Nc4ccc(OC)c(OC)c4)c3C2=O)CC1	-2	37*	2	-10
COc1ccc(Cl)cc1S(=O)(=O)N1CCCC1	.	4	-4	4
Cc1nc(-c2ccccc2O)n(-c2ccccc2)n1	.	0	25	2
Cc1csc(NC(=O)C2CCCN(S(=O)(=O)c3ccc(Br)s3)C2)n1 (stereo unspecified)	71*	20	-2	-3
Cc1nc2sc(C(c3cccc(F)c3)N3CCC(C)CC3)c(O)n2n1 (stereo unspecified)	-7	31*	10	2
Cc1ccc(-n2ncc3c(N4CCCC4)ncnc32)c(C)c1	-3	33*	0	3
CCN(CC)C(=O)CSC1=C(C#N)C(c2cccs2)C=C(C)N1 (stereo unspecified)	5	19	-8	-5
Cc1ccc(-c2nc(CSCC(=O)NCCN3CCN(Cc4ccccc4)CC3)c(C)o2)cc1	12	38*	2	10
O=C(CSc1nccc2ccccc12)N1CCN(c2ccccn2)CC1	17	17	8	-4
O=C(N/C=N/OCc1ccc(Cl)cc1Cl)NOCc1ncc(C(F)(F)F)cc1Cl	.	34*	-4	-1
Cc1c(Cc2ccccc2)sc(N)c1C(N)=O	12	38*	0	7
O=C(O)c1ccc(N2Cc3ccccc3C2)cc1O	.	10	1	-10
CC(C(=O)NCC1CCCO1)N(C(=O)c1snc(C(N)=O)c1N)c1ccccc1 (stereo unspecified)	-9	30*	2	-1
COC(=O)c1nc2cc(C)ccn2c1F	-10	49*	-14	8
Nc1c(-c2cccc(Cl)c2)cnn1-c1cccc(C(F)(F)F)c1	.	13	-5	5
CC(=NCCN1CCNCC1)C1=C(O)CC(C)(C)CC1=O	-13	6	2	3
Cc1ccc(-c2noc(CN3CCN(c4ccccc4F)CC3)n2)cc1	84*	-3	-4	4
Nc1c(C(=O)NCc2ccc(F)cc2)c2nc3ccccc3nc2n1CCCN1CCOCC1	.	73*	101*	10
SMILES	tolC growth inh	PostGolgi ctrl	PostGolgi yeast	Ecoli WT expand
O=C(CCn1c(=O)sc2ccccc21)Nc1nc2ccccc2s1	.	60*	-4	-11
O=C(CN1C(=O)c2ccccc2C1=O)Nc1ccccc1C(=O)NC1CCCCC1	.	1	4	-2
Cc1ccc(-c2cc(C(=O)Nc3cnn(C45CC6CC(CC(C6)C4)C5)c3)no2)cc1	-1	8	-9	-8
Cc1nc(NC(=O)c2ccccc2)sc1-c1csc(NCCc2ccccc2)n1	.	12	-8	-30
C=CCOC(=O)C1=C(C)NC(SCC)=C(C#N)C1c1ccc(Cl)cc1 (stereo unspecified)	.	55*	6	2
CCOC(=O)c1[nH]c(C)c(C(=O)NC(C)(C)C)c1C	-16	31*	-4	5
O=C(NCc1ccco1)C(c1cccs1)N(C(=O)C1COc2ccccc2O1)c1cccc(O)c1 (stereo unspecified)	76*	19	-7	-8
O=C(Nc1ccccc1)c1sc2cc(C(F)(F)F)cnc2c1-c1cccs1	.	3	18	-8
CCOc1cc(NC(=S)NCCCN2CCOCC2)c(OCC)cc1NC(=O)CC(C)C	.	8	-9	-2
